# Values joined by “and” are separate entries in the source; they are usually repeats but may differ in a detail not shown here. Identical values can stand only once.
# Key:
# [1] = Toxicokinetics, rabbit DRF EFD study; conditions: female, in vivo
# [2] = Rat main embryofetal developmental toxicity study; type: in vivo; conditions: female, Sprague-Dawley, rat, in vivo, oral, maternal NOAEL, rat main EFD
# How it was run: (§1)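 GLP main study following ICH S5(R2): 24 time-mated naïve Crl:CD SD females per group (plug day = GD0) given 2, 6 or 20 mg/kg/day orally once daily GD6–GD17. Vehicle was 20% w/w Kolliphor HS 15 / 50% w/w PEG 400 in water, with the compound suspended in it. Necropsy followed CO2 euthanasia on GD21. Maternal body weight, weight gain, food intake, pregnancy status, corpora lutea, postimplantation loss and live fetuses were recorded. Fetal weight, external, visceral and skeletal examinations were done.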
# [3] = test system: pregnant rats; test: Rat main embryofetal developmental toxicity study; type: in vivo; conditions: for food consumption, % of control / maternal weight gain, % of control: GD6 to GD9
# How it was run: as §1
# [4] = Rat investigative embryofetal developmental toxicity study; type: in vivo; conditions: female, Sprague-Dawley, rat, in vivo, oral
# How it was run: (§2)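 Crl:OFA SD naïve time-mated females, 25 per group (plug day = GD0), under GLP and ICH S5(R2). Oral daily doses of 20, 40 or 60 mg/kg/day were given GD6–GD17; an extra 60 mg/kg/day group was dosed only GD8–GD11 (diaphragm formation). Suspension vehicle: 20% w/w Kolliphor HS 15 / 50% w/w PEG 400 in water. CO2 euthanasia and necropsy on GD21. Maternal endpoints were recorded, plus fetal weight, external and visceral exams.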
# [5] = test system: pregnant rats; test: as above; type: in vivo; conditions: rat investigative EFD; for mean maternal body weight gain, % of controls: dosing and post dose periods
# How it was run: as §2
# [6] = target: PI4Kα (Homo sapiens, UniProt P42356); test: ADP-Glo Kinase Assay, PI4Kα; type: biochemical
# [7] = target: PI3Kγ (Homo sapiens, UniProt P48736); test: ADP-Glo Kinase Assay, PI3Kγ; type: biochemical
# [8] = target: PI4Kβ (Homo sapiens, UniProt Q9UBF8); conditions: chemoproteomic profiling, ref Paquet et al., [2017]; cited from earlier work
# [9] = rat main EFD, 2 mg/kg/day GD6-GD17
# [10] = rat main EFD, 6 mg/kg/day GD6-GD17
# [11] = rat main EFD, 20 mg/kg/day GD6-GD17
# [12] = 60 mg/kg/day, only dosed GD8 to GD11
# PI3Kγ, sequence (P48736 whole entry): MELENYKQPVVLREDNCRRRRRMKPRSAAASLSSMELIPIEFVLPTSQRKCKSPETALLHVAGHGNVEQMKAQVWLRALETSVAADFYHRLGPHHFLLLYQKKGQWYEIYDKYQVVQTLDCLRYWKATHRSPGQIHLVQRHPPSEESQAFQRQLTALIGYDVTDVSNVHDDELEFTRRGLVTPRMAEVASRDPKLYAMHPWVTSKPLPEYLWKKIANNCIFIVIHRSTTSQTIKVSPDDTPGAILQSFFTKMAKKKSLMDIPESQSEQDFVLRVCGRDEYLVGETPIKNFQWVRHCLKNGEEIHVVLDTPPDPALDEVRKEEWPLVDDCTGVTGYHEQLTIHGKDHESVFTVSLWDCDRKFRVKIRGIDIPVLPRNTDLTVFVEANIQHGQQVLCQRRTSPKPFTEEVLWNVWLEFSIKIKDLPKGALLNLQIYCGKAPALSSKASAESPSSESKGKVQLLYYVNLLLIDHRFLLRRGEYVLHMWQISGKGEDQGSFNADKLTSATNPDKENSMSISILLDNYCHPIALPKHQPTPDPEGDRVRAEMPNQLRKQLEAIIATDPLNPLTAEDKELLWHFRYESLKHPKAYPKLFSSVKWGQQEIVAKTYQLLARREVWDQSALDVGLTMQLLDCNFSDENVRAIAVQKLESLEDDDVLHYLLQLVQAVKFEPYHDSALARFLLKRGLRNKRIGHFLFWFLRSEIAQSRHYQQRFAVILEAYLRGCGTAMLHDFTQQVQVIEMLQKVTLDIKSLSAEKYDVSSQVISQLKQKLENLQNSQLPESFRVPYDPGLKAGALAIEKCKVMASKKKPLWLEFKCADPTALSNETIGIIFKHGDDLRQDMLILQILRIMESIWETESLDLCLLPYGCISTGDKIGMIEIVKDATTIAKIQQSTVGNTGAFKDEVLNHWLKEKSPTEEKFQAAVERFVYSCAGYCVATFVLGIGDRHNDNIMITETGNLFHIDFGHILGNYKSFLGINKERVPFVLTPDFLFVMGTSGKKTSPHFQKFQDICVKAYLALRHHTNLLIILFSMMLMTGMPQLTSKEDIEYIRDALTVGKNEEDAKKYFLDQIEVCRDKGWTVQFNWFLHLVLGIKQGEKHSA
# PI4Kβ, sequence (Q9UBF8 whole entry): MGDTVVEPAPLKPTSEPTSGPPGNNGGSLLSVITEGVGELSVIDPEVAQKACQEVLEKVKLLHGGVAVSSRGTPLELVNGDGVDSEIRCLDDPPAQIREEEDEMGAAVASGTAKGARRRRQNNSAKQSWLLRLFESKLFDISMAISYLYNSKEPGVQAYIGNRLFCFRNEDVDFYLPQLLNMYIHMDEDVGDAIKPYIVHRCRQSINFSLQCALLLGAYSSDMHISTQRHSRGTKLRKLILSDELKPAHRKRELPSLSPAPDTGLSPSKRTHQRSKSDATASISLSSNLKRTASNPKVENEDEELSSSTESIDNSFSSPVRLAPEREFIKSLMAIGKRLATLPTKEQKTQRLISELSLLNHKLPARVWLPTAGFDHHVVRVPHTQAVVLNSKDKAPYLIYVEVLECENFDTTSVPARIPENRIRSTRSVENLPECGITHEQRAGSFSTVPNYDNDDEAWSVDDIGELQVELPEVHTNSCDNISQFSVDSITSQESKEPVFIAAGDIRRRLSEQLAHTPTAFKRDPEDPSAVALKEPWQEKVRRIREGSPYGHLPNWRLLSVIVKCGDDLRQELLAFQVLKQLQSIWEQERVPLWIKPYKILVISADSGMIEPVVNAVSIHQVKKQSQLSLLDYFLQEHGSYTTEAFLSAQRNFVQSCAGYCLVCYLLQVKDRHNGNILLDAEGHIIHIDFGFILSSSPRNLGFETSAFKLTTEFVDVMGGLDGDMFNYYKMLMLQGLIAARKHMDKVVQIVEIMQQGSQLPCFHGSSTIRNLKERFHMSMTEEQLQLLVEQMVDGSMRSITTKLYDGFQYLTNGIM
# PI4Kα, sequence (P42356 whole entry): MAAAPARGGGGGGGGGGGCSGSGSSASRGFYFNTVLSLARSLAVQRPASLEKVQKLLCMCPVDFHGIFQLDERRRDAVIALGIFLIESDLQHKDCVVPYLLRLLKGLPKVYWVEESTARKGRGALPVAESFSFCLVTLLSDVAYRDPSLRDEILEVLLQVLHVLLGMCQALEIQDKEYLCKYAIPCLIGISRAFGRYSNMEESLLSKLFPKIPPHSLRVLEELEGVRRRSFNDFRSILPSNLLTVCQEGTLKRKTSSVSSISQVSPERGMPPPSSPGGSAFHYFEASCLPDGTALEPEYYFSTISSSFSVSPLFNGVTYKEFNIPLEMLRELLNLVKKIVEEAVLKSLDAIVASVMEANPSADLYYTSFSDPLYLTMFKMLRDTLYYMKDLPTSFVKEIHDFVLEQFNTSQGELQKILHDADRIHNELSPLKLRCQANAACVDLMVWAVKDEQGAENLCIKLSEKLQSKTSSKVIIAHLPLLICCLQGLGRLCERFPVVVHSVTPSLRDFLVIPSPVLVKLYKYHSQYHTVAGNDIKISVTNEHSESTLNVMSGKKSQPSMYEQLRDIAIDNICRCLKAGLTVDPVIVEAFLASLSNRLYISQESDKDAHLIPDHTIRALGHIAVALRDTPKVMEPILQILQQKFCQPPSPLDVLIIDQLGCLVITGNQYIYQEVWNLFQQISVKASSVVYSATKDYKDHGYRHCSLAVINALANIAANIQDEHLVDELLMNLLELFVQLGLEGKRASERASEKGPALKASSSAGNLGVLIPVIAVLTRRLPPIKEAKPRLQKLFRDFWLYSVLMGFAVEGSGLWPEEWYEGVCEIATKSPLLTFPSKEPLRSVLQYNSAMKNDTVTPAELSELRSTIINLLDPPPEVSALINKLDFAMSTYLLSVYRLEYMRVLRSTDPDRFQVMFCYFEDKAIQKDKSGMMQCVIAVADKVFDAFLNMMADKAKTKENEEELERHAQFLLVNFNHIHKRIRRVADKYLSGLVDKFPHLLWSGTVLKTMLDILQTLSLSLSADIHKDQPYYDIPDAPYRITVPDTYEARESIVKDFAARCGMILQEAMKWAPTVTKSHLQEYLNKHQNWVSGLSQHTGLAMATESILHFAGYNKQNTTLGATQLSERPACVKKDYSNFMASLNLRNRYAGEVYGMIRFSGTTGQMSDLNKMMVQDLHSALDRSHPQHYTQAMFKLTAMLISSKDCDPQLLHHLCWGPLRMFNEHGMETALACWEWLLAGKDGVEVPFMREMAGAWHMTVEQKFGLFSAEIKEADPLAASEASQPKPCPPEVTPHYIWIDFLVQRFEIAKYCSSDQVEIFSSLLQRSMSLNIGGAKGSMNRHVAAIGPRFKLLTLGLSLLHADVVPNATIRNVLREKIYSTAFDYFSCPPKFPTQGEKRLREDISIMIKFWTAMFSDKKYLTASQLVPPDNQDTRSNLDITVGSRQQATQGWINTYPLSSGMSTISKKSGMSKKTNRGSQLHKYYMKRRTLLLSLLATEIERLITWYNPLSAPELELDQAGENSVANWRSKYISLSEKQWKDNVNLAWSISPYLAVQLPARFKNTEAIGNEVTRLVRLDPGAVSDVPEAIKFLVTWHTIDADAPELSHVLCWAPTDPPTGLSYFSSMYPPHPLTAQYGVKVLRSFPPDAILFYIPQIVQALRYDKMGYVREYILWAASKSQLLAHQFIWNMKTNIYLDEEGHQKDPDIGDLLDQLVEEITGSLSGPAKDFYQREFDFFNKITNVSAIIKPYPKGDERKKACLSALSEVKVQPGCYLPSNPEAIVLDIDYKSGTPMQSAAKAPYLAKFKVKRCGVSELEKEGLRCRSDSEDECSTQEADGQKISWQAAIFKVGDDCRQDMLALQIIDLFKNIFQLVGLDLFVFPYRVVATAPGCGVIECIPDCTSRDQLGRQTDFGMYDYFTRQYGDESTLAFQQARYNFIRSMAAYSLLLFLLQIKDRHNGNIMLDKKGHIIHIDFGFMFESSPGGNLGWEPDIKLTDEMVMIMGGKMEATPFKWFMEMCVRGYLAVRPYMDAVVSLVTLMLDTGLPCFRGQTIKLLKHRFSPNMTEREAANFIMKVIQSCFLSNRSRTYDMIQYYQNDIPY
compound,measurement,setting,value
CS(=O)(=O)c1ccc(-c2cnc(N)c(-c3ccc(C(F)(F)F)nc3)c2)cc1 [MMV390048],AUC(0-t),[1]; 1 mg/kg/day,3750 ng·h/mL
same,Cmax,[1]; 1 mg/kg/day,267 ng/mL
same,Tmax,[1]; 1 mg/kg/day,2 h
same,AUC(0-t),[1]; 3 mg/kg/day,14900 ng·h/mL
same,Cmax,[1]; 3 mg/kg/day,857 ng/mL
same,Tmax,[1]; 3 mg/kg/day,4 h
same,AUC(0-t),[1]; 10 mg/kg/day,64500 ng·h/mL
same,Cmax,[1]; 10 mg/kg/day,3790 ng/mL
same,Tmax,[1]; 10 mg/kg/day,4 h
same,NOAEL,[2],2 mg/kg/day
same,Developmental safety margins,"[3]; rat NOAEL of 6 mg/kg/day vs observed clinical PK data, human volunteers and patients",< 1
same,Female with viable fetuses,[3]; [9],22/22
same,Postimplantation loss (%),[3]; [9],6.9%
same,"Edema, fetuses with malformation/total fetuses examined",[3]; [10],1/336
same,"Edema, litters with malformation/total litters examined",[3]; [10],1/23
same,Female with viable fetuses,[3]; [10],23/23
same,Postimplantation loss (%),[3]; [10],3.5%
same,"food consumption, % of control","[3]; rat main EFD, 6 mg/kg/day",8.9 % of control
same,"maternal weight gain, % of control","[3]; rat main EFD, 6 mg/kg/day",20.2 % of control
same,Female with viable fetuses,[3]; [11],22/22
same,"Hernias, fetuses with malformation/total fetuses examined",[3]; [11],1/154
same,"Hernias, litters with malformation/total litters examined",[3]; [11],1/22
same,Postimplantation loss (%),[3]; [11],2.9%
same,"food consumption, % of control","[3]; rat main EFD, 20 mg/kg/day",11.5 % of control
same,"maternal weight gain, % of control","[3]; rat main EFD, 20 mg/kg/day",41.1 % of control
same,NOAEL,[4],20 mg/kg/day
same,NOAEL for developmental toxicity,[5],not established
same,"Blood vessels AARS, fetuses with malformation/total fetuses examined",[5]; 20 mg/kg/day GD6-GD17,2/280
same,"Blood vessels AARS, litters with malformation/total litters examined",[5]; 20 mg/kg/day GD6-GD17,2/24
same,"Blood vessels ADA, fetuses with malformation/total fetuses examined",[5]; 20 mg/kg/day GD6-GD17,4/280
same,"Blood vessels ADA, litters with malformation/total litters examined",[5]; 20 mg/kg/day GD6-GD17,3/24
same,"Blood vessels IAA, fetuses with malformation/total fetuses examined",[5]; 20 mg/kg/day GD6-GD17,2/280
same,"Blood vessels IAA, litters with malformation/total litters examined",[5]; 20 mg/kg/day GD6-GD17,2/24
same,"Blood vessels NPT, fetuses with malformation/total fetuses examined",[5]; 20 mg/kg/day GD6-GD17,1/280
same,"Blood vessels NPT, litters with malformation/total litters examined",[5]; 20 mg/kg/day GD6-GD17,1/24
same,"Edema, fetuses with malformation/total fetuses examined",[5]; 20 mg/kg/day GD6-GD17,1/280
same,"Edema, litters with malformation/total litters examined",[5]; 20 mg/kg/day GD6-GD17,1/24
same,Female with viable fetuses,[5]; 20 mg/kg/day GD6-GD17,24/24
same,Fetal BW % from CTL,[5]; 20 mg/kg/day GD6-GD17,−10%
same,"Heart VSD, fetuses with malformation/total fetuses examined",[5]; 20 mg/kg/day GD6-GD17,1/280
same,"Heart VSD, litters with malformation/total litters examined",[5]; 20 mg/kg/day GD6-GD17,1/24
same,"Hernias, fetuses with malformation/total fetuses examined",[5]; 20 mg/kg/day GD6-GD17,35/280
same,"Hernias, litters with malformation/total litters examined",[5]; 20 mg/kg/day GD6-GD17,16/24
same,Postimplantation loss (%),[5]; 20 mg/kg/day GD6-GD17,9.6%
same,"females with no viable fetuses, number",[5]; 40 mg/kg/day,6 females
same,"Blood vessels AARS, fetuses with malformation/total fetuses examined",[5]; 40 mg/kg/day GD6-GD17,8/97
same,"Blood vessels AARS, litters with malformation/total litters examined",[5]; 40 mg/kg/day GD6-GD17,8/16
same,"Blood vessels ADA, fetuses with malformation/total fetuses examined",[5]; 40 mg/kg/day GD6-GD17,9/97
same,"Blood vessels ADA, litters with malformation/total litters examined",[5]; 40 mg/kg/day GD6-GD17,7/16
same,"Blood vessels IAA, fetuses with malformation/total fetuses examined",[5]; 40 mg/kg/day GD6-GD17,4/97
same,"Blood vessels IAA, litters with malformation/total litters examined",[5]; 40 mg/kg/day GD6-GD17,4/16
same,"Blood vessels NPT, fetuses with malformation/total fetuses examined",[5]; 40 mg/kg/day GD6-GD17,9/97
same,"Blood vessels NPT, litters with malformation/total litters examined",[5]; 40 mg/kg/day GD6-GD17,6/16
same,"Edema, fetuses with malformation/total fetuses examined",[5]; 40 mg/kg/day GD6-GD17,1/97
same,"Edema, litters with malformation/total litters examined",[5]; 40 mg/kg/day GD6-GD17,1/16
same,Female with viable fetuses,[5]; 40 mg/kg/day GD6-GD17,16/22
same,Fetal BW % from CTL,[5]; 40 mg/kg/day GD6-GD17,−24%
same,"Heart Thick VW, fetuses with malformation/total fetuses examined",[5]; 40 mg/kg/day GD6-GD17,1/97
same,"Heart Thick VW, litters with malformation/total litters examined",[5]; 40 mg/kg/day GD6-GD17,1/16
same,"Heart VSD, fetuses with malformation/total fetuses examined",[5]; 40 mg/kg/day GD6-GD17,21/97
same,"Heart VSD, litters with malformation/total litters examined",[5]; 40 mg/kg/day GD6-GD17,8/16
same,"Hernias, fetuses with malformation/total fetuses examined",[5]; 40 mg/kg/day GD6-GD17,63/97
same,"Hernias, litters with malformation/total litters examined",[5]; 40 mg/kg/day GD6-GD17,15/16
same,Postimplantation loss (%),[5]; 40 mg/kg/day GD6-GD17,66.45%
same,"mean maternal body weight gain, % of controls",[5]; 40 mg/kg/day,41 % of controls
same,"females with no viable fetuses, number",[5]; 60 mg/kg/day,11 females
same,"mean maternal body weight gain, % of controls",[5]; 60 mg/kg/day,49 % of controls
same,"Blood vessels AARS, fetuses with malformation/total fetuses examined",[5]; [12],12/65
same,"Blood vessels AARS, litters with malformation/total litters examined",[5]; [12],12/14
same,"Blood vessels ADA, fetuses with malformation/total fetuses examined",[5]; [12],10/65
same,"Blood vessels ADA, litters with malformation/total litters examined",[5]; [12],6/14
same,"Blood vessels IAA, fetuses with malformation/total fetuses examined",[5]; [12],1/65
same,"Blood vessels IAA, litters with malformation/total litters examined",[5]; [12],1/14
same,"Blood vessels NPT, fetuses with malformation/total fetuses examined",[5]; [12],10/65
same,"Blood vessels NPT, litters with malformation/total litters examined",[5]; [12],6/14
same,"Edema, fetuses with malformation/total fetuses examined",[5]; [12],2/65
same,"Edema, litters with malformation/total litters examined",[5]; [12],1/14
same,Female with viable fetuses,[5]; [12],14/25
same,Fetal BW % from CTL,[5]; [12],−26%
same,"Heart Thick VW, fetuses with malformation/total fetuses examined",[5]; [12],3/65
same,"Heart Thick VW, litters with malformation/total litters examined",[5]; [12],3/14
same,"Hernias, fetuses with malformation/total fetuses examined",[5]; [12],31/65
same,"Hernias, litters with malformation/total litters examined",[5]; [12],11/14
same,Postimplantation loss (%),[5]; [12],79.22% and 79.2%
same,IC50,[6],18.7 µM
same,IC50,[7],4.3 µM
same,binding to human PI4Kβ,[8],no binding
